# Most compounds without a hit are left out; they make up all but 1.7% or so of the library.
# CAL PDZ FP-1 – untagged CAL PDZ binding inhibitors, primary screen, biochemical, fluorescence polarization, HTS | Golgi-associated PDZ and coiled-coil motif-containing protein (Homo sapiens), Q9HD26 | 0.92% of 300,000 active | AID 602252, 2012 | purified CAL PDZ, TMR-peptide fluorescence polarization, 1 h | inhibition, % at 24.9 µM;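 active = mean inhibition of at least 30% with at least half of replicates also reaching 30%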;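 note: 0% = DMSO neutral control and 100% = excess unlabeled competitor peptide PRC23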
# ARNT TACC3 PPI – disruptors of ARNT/TACC3 protein interaction, primary screen, biochemical, AlphaScreen, single concentration; AlphaScreen His-ARNT PAS-B/GST-TACC3 binding, luminescence; TACC3 fragment carries E629A point mutation; inhibition, % at 9.99 µM; 0.66% of 390,000 active; AID 623870, 2012;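 active = mean inhibition of replicates at least 50% and at least half of replicates each reaching 50%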;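 note: 0% = complete ARNT plus TACC3 wells and 100% = ARNT alone without TACC3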
# PGC1a acetyl inh – inhibitors of PGC1a acetylation signal, primary screen, cell-based, U2OS, AlphaScreen, inhibitor mode; AID 651687, 2012; AlphaScreen anti-acetyl-lysine; with virally co-expressed GCN5 acetyltransferase; inhibition, % at 15.6 µM; 0.17% of 350,000 active;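 active = every replicate shows inhibition of at least 40%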;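 note: 0% = neutral control wells and 100% = positive control wells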
# CFTR F508del cor – F508del CFTR correction, initial screen, CFBE line, single point. AID 720511, 2013. CFBE cells, YFP halide quenching; stimulated with forskolin plus potentiator P3; % fluorescence drop versus neutral controls. activity (quench increase), % at 7.58 µM. 0.36% of 350,000 active;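 active = mean added fluorescence quench of at least 8% versus neutral control, with both replicates also reaching 8%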;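 note: cells transiently co-express mutant CFTR-F508del with the halide-sensitive YFP; corrector assay measuring rescue of mutant channel to the surface after 24 h compound exposure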
# CAL PDZ FP-2 – CAL PDZ peptide-binding inhibitors, primary screen, biochemical, fluorescence polarization, Cer-tagged CAL PDZ, HTS; inhibition, % at 20 µM; 0.02% of 330,000 active; purified CAL PDZ, TMR-peptide fluorescence polarization, 1 h; Golgi-associated PDZ and coiled-coil motif-containing protein (Homo sapiens), Q9HD26;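 active = highest replicate inhibition of at least 40%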;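 note: plate controls were DMSO neutral control wells for no effect and unlabeled competitor peptide control wells for full effect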
#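 Read-out basis: mP drop reported as inhibition | Assay system: Tagged CAL PDZ protein CerCALP, purified | Benchmarks: Unlabelled peptide for full inhibition, DMSO wells as neutral | Schedule: 1 h incubation at room temperature before polarization reading | Buffer or medium: Sodium phosphate/NaCl buffer pH 7.4 with TCEP, IgG, Thesit | Doses: Single point, 20 µM | Measured by: Fluorescence polarization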
# miR-122 sensor – miR-122 Renilla sensor signal increase in Huh7, primary screen, miR-122 inhibitor project, cell-based, single point, plate reader; Huh7 miR-122 Renilla luciferase sensor, 48 h; neutral wells = 0, positive control = 100; activation (reporter increase), % at 12.5 µM; 0.3% of 340,000 active; AID 602342, 2012;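 active = mean replicate activation score at least 90 and every replicate individually at or above 90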;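 note: higher luciferase means less miR-122 activity so hits act as miR-122 inhibitors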
# Active calls of the source: *; / = not tested or not shown; + = active, no number; [ ] = remark or other dose.
SMILES,CAL PDZ FP-1,ARNT TACC3 PPI,PGC1a acetyl inh,CFTR F508del cor,CAL PDZ FP-2,miR-122 sensor
O=C(CCc1c[nH]c2ccccc12)Nc1ccc(S(=O)(=O)Nc2ncccn2)cc1,33*,5,-1,-1,0,5
N#C/C(=C(/O)c1ccc2c(c1)OCO2)c1nc2cc(C(F)(F)F)ccc2s1,43*,-5,-7,2,-1,1
Cn1nnnc1Sc1ncnc2scc(-c3ccc(Cl)cc3)c12,-2,/,37,-8,-1,-12
COC(=O)C[C@H]1CC[C@@H]2[C@H](COC[C@H](O)CN2C(=O)Nc2ccccc2OC)O1,/,7,6,2,/,1[16.7 µM]
O=C(O)c1cccc(NC(=S)N/N=C/c2ccccn2)c1,-1,66*,/,0,-3,/
O=C(Nc1nnc(-c2ccco2)o1)c1cccc(N2C(=O)CCC2=O)c1,-1,49*,3,0,1,2
O=C(N/N=C/c1ccccn1)c1cc(C2CC2)[nH]n1,0,48*,-12,1,0,4
CCOc1ccc(/C=C/C(=O)c2ccccc2)cc1OC,1,2,/,/,-1,/
C[C@@H](NC(=O)C[C@@H]1CC[C@H]2[C@@H](COC[C@@H](O)CN2C(=O)Nc2ccccc2)O1)c1ccccc1,/,0,-4,2,/,16[16.7 µM]
N#Cc1ccc(-c2ccc3c(c2)[C@H]2[C@H](CCN2S(=O)(=O)c2ccccc2F)[C@@H](CO)N3)cc1,/,-12,16,15*,/,62[16.7 µM]
CC(NC(=O)CCC(=O)c1ccccc1)c1ccc(F)cc1 (stereo unspecified),-1,-2,4,2,-2,-2
COc1ccc(NC(=O)N(C)C[C@H]2Oc3ccc(NC(=O)Nc4ccc(C(F)(F)F)cc4)cc3CC(=O)N([C@@H](C)CO)C[C@H]2C)cc1,/,-2,-10,2,/,201*[16.7 µM]
COCCNC(=S)Nc1cc(OC)c(OC)cc1C#N,-1,50*,/,-1,-3,/
COc1cc2c(C#CCCO)c(-c3ccsc3)oc(=O)c2cc1OC,0,-1,/,14*,-4,-13
CC1CCC(C(C)C)C(OCC(O)CNC(C)c2ccccc2)C1 (stereo unspecified),4,-14,/,-1,0,/
COc1cccc(-c2coc3c(C)c4oc(=O)c(CCC(=O)O)c(C)c4cc23)c1,-15,62*,1,1,-9,-4
CCOC(=O)CSc1nnc(-c2ccc3ncccc3c2)n1C,+,0,/,0,0,/
CC(C)(C)NC(=S)N1CCC2CC1c1cc(-c3ccc4c(c3)OCO4)ccc12 (stereo unspecified),/,/,-22,3,/,-5
Cc1nn(-c2ccccc2)c2c1C(c1ccccc1)C(C#N)=C(N)O2 (stereo unspecified),-1,2,35,/,0,0
COCC#Cc1cnc2c(c1)C(=O)N([C@@H](C)CO)C[C@@H](C)[C@H](CN(C)C(=O)c1cccnc1)O2,/,-2,-10,0,/,-3[16.7 µM]
Cc1cc(-c2n[nH]c(=S)n2-c2ccccc2C)cs1,62*,1,/,/,-1,/
CN(C)CCCNC(=O)[C@H]1[C@H](CO)[C@H]2Cn3c(ccc(-c4ccccc4)c3=O)[C@@H]1N2C,/,-8,/,2,/,-2[16.7 µM]
COc1ccccc1NC(=O)c1ccccc1S(=O)(=O)c1ccccc1[N+](=O)[O-],14,/,/,/,-2,/
CCOC(=O)c1ccc(NC(=O)O[C@H]2[C@H](OC(=O)Nc3ccc4c(c3)OCO4)[C@@H](OC(=O)Nc3ccc4c(c3)OCO4)[C@@H](OC)O[C@@H]2CO)cc1,/,/,4,-2,/,/
O=C(Nc1ccc2c(c1)[C@@H]1C[C@@H](CC(=O)N3CCCCC3)O[C@@H](CO)[C@@H]1O2)C1CCC1,/,-2,-3,0,/,-2[16.7 µM]
SMILES,CAL PDZ FP-1,ARNT TACC3 PPI,PGC1a acetyl inh,CFTR F508del cor,CAL PDZ FP-2,miR-122 sensor
COCCCNC(=S)Nc1cc(C)c(C)cc1C,-5,2,75*,0,-1,/
O=C(N[C@H]1CC[C@H](CCNS(=O)(=O)c2ccc(Cl)cc2)O[C@H]1CO)c1cnccn1,/,-3,2,1,/,/
NC(=S)NN=Cc1nccc2c(N)cccc12,/,/,/,13*,/,-13
COc1cc(/C=C2\SC(=S)N(NC(=O)c3ccc(O)c(OC)c3)C2=O)ccc1O,-25,10,0,-1,-4,-4
CCOC(=O)c1cc2c(=Cc3ccc(N(C)C)cc3)c3ccccc3n2[n+]1C,-9,/,/,9.9*,6,/
C[C@H](CO)N1C[C@H](C)[C@@H](CN(C)Cc2ccncc2)Oc2ccc(NS(=O)(=O)c3ccccc3)cc2C1=O,/,-5,1,-4,/,-5[16.7 µM]
COCCCNc1c2c3c(cccc3[nH]c1=O)C(=O)c1ccccc1-2,/,14,8,46*,8,39
C[C@H]1CN([C@@H](C)CO)C(=O)c2cccc(NC(=O)Nc3ccccc3)c2O[C@@H]1CN(C)Cc1ccc(C(=O)Nc2ccccc2N)cc1,/,-4,-24,1,/,153*[16.7 µM]
Cc1cc([N+](=O)[O-])nn1CC(=O)Nc1cc(F)ccc1F,69*,-2,/,0,-2,/
C[C@H](CO)N1C[C@H](C)[C@H](CN(C)C(=O)c2ccc3c(c2)OCO3)Oc2cc(C#Cc3ccccc3F)ccc2S1(=O)=O,/,18,-1,8.8*,/,-30[16.7 µM]
CC(NC(=O)CCC(=O)NCc1ccc(F)cc1)c1ccccc1 (stereo unspecified),88*,-24,/,3,-1,0
COc1ccccc1CN1C[C@@H](C)[C@@H](OC)CN(C)C(=O)c2cc(NC(C)=O)ccc2OC[C@H]1C,/,-4,-1,-3,/,/
Cc1ccc(S(=O)(=O)N(C)c2ccc(OC(=O)c3cccs3)cc2)cc1C,49*,-1,2,4,-1,-8
COc1ccc(CN2CCNC(=O)C2CC(=O)N(C)CCC2CCOCC2)cc1OC (stereo unspecified),93*,-1,7,-1,0,-8
COc1cc(OC)c2c(-c3cccc(-c4ccc(OC)c(F)c4)c3)cc(=O)oc2c1,-3,0,/,8.5*,-1,/
N#Cc1c(N(CCO)CCO)nc(N)c2c(N)nc3c(c12)CC(=O)N3Cc1cccs1,-7,19,-9,/,-3,-3
